Laboratory results taken from ChEMBL document CHEMBL1137607, “De novo discovery of serotonin N-acetyltransferase inhibitors” (J Med Chem, 2007).
Active and inactive are the calls of the source. The calls are words filed in the database; no cut-off is given here.

Legend:
[1] = target: Serotonin N-acetyltransferase (Ovis aries) (UniProt Q29495); settings: at 100 µM
[2] = target: Serotonin N-acetyltransferase (Ovis aries) (UniProt Q29495); settings: at 100 µM; remark: listed apart in the source
[3] = target: Serotonin N-acetyltransferase (Ovis aries) (UniProt Q29495); settings: at 100 µM; remark: listed apart in the source
[4] = target: T1, Serotonin N-acetyltransferase (Ovis aries, UniProt Q29495); assay: Inhibition of ovine AANAT by spectrophotometric assay
T1 sequence (Q29495 whole entry): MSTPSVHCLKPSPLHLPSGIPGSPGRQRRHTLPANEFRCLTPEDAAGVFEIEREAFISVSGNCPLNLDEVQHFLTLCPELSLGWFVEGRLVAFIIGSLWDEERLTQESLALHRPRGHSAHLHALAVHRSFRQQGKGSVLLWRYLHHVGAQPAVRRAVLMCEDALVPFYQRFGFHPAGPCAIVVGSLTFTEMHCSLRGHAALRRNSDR

[5] = target: Serotonin N-acetyltransferase (Ovis aries) (UniProt Q29495); settings: at 100 µM; remark: listed apart in the source
[6] = target: Serotonin N-acetyltransferase (Ovis aries) (UniProt Q29495); assay: Inhibition of ovine AANAT at 25 uM by radioactive assay
[7] = target: Serotonin N-acetyltransferase (Ovis aries) (UniProt Q29495); assay: Inhibition of ovine AANAT in presence of Triton X-100 at 25 uM by spectrophotometric assay
[8] = target: Serotonin N-acetyltransferase (Ovis aries) (UniProt Q29495); assay: Inhibition of ovine AANAT at 25 uM by spectrophotometric assay
[9] = target: Serotonin N-acetyltransferase (Ovis aries) (UniProt Q29495); assay: Inhibition of ovine AANAT at 25 uM by alpha-KD-coupled spectrophotometric assay
[10] = Inhibition of melatonin biosynthesis in rat pinealocytes; assay type: functional, cell-based
[11] = target: Histone acetyltransferase KAT2B (Homo sapiens) (UniProt Q92831); assay: Inhibition of PCAF HAT at 50 uM
Histone acetyltransferase KAT2B (Homo sapiens), sequence (Q92831 whole entry, looked up, the tested form may be a part): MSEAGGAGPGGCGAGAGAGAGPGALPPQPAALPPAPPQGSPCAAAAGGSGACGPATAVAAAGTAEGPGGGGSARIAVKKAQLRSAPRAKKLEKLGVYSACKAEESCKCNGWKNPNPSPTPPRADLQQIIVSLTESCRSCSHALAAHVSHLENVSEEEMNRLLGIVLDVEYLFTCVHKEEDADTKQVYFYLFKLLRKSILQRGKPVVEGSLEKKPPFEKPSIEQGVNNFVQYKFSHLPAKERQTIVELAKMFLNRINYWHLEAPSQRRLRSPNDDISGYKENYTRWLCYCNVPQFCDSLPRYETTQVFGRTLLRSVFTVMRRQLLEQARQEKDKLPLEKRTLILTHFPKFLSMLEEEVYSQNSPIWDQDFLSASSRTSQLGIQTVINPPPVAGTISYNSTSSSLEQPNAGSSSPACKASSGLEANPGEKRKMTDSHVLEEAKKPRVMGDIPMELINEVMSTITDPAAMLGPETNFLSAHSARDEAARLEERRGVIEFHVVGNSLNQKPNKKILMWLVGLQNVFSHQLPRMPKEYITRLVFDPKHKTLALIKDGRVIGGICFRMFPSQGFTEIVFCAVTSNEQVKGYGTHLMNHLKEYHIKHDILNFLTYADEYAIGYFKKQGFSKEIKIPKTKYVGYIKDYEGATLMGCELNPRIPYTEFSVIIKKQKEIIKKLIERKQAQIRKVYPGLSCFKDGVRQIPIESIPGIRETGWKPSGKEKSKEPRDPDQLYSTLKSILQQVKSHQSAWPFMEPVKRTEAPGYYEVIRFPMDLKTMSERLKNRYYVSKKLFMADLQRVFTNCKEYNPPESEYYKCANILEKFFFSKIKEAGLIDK
Outline: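 Radioactive HAT assay on purified PCAF HAT catalytic domain (10 nM), with histone H3 residues 1-20 (10 μM) as substrate, in 50 mM Tris-HCl pH 8.0, 1 mM DTT, 0.1 mM EDTA, 50 μg/mL BSA, 3.3% DMSO, 30 °C. Inhibitor tested at 0-50 μM. Started with 20 μM [14C]-AcCoA and quenched after 5 min. Gel separation, phosphorimaging against [14C]-BSA standard, no-enzyme background subtracted, duplicates.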

[12] = Toxicity in rat pinealocytes; assay type: cell-based; settings: in vitro
[13] = target: T1, Serotonin N-acetyltransferase; assay: Inhibition of ovine AANAT by TLC-based radioactive assay

Serotonin N-acetyltransferase (Ovis aries), sequence (Q29495 whole entry): as the sequence (Q29495 whole entry) above

Row | Structure (SMILES) | inhibition [1] [%] | inhibition [2] [%] | inhibition [3] [%] | IC50 [4] [µM] | inhibition [5] [%] | inhibition [7] [%] | inhibition [8] [%] | inhibition [9] [%] | further results
1 | CCc1ccc(/C=N/c2c(C)n(C)n(-c3ccccc3)c2=O)cc1 |  |  |  |  |  | 61 | 70 | 47 | inhibition [6]: 0%
2 | O=C(O)CCCN1C(=O)/C(=C2/C(=O)Nc3ccc(Br)cc32)SC1=S |  |  |  |  |  | 41 | 52 | 21 | 
3 | CCOc1ccc(C(=O)CC(=O)Nc2ccc(S(=O)(=O)F)cc2)cc1OC | 100 | 98 | 79 |  | 31 |  |  |  | 
4 | COc1ccc(/N=N/c2ccc(S(=O)(=O)O)cc2)cc1 | 60 | 65 | 28 |  |  |  |  |  | 
5 | O=C(O)COc1ccc(/C=N/NC(=O)c2ccc(OCc3ccccc3)cc2)cc1 |  |  |  | 402 | 74 |  |  |  | 
6 | COc1ccc(/C=N/c2ccc(CC(=O)O)cc2)cc1 | 30 | 41 | 64 |  | 13 |  |  |  | 
7 | CC(C)Oc1ccc(C(=O)CC(=O)Nc2ccc(S(=O)(=O)F)cc2)cc1 |  |  |  |  |  | 59 | 43 | 0 | 
8 | COC(=O)Nc1ccc(S(=O)(=O)Nc2cc(OC)nc(OC)n2)cc1 | 24 | 42 |  |  |  |  |  |  | 

Continued, in another order:

Row | inhibition [1] [%] | inhibition [2] [%] | inhibition [3] [%] | IC50 [4] [µM] | inhibition [5] [%] | inhibition [7] [%] | inhibition [8] [%] | inhibition [9] [%] | Structure (SMILES) | further results
9 | 23 | 50 |  |  |  |  |  |  | O=C1CC(CC(=O)N/N=C/c2c(O)ccc3ccccc23)=NN1 | 
10 | 83 | 100 | 78 | 52.9 | 94 |  |  |  | O=C(O)CCCCCN1C(=O)C(C2C(=O)Nc3ccccc32)SC1=S (stereo not given) | 
11 |  |  |  |  |  | 55 | 43 | 11 | O=C(O)CCCCCN1C(=O)/C(=C2/C(=O)N(CC(=O)O)c3ccc(Br)cc32)SC1=S | 
12 | 74 | 81 | 66 | 45.2 | 98 |  |  |  | O=C(O)CCCCCN1C(=O)C(C2C(=O)N(Cc3ccc(F)cc3)c3ccccc32)SC1=S (stereo not given) | IC50 [10]: 100 µM; Activity [11]: inactive; Activity [12]: Non-toxic; IC50 [13]: 11.1 µM
13 |  |  |  |  |  | 41 | 52 | 56 | COc1ccc(NC(=O)CN2C(=O)/C(=C3\SCN(CCS(=O)(=O)O)C3=O)c3ccccc32)cc1 | inhibition [6]: 0%
14 | 98 | 84 | 54 | 25.2 | 99 |  |  |  | Cc1ccc(CN2C(=O)C(C3SC(=S)N(CCS(=O)(=O)O)C3=O)c3ccccc32)cc1 (stereo not given) | 
15 | 80 | 99 | 70 | 15.8 | 99 |  |  |  | O=C(CN1C(=O)C(C2SC(=S)N(CCS(=O)(=O)O)C2=O)c2ccccc21)Nc1ccccc1 (stereo not given) | 
16 | 11 | 40 |  |  |  |  |  |  | O=C(COc1ccc([N+](=O)[O-])cc1)N/N=C/c1ccccc1COc1ccccc1 | 
